From ChEMBL document CHEMBL1152865, “Synthesis and antimycobacterial activities of novel 6-nitroquinolone-3-carboxylic acids” (Eur J Med Chem, 2009)
≈ marks a conversion by molar mass, not a printed value.

How the values were obtained:
[1] = test system: Mycolicibacterium smegmatis; assay: Antibacterial activity against Mycobacterium smegmatis ATCC 14468 by agar dilution method; format: functional
Outline: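 Agar dilution on Middlebrook 7H11 agar with OADC supplement, following an NCCLS-type procedure; MIC read in duplicate.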

[2] = test system: Mycobacterium tuberculosis; assay: Antibacterial activity against Mycobacterium tuberculosis H37Rv by agar dilution method; format: functional
Outline: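 Agar dilution in Middlebrook 7H11 agar supplemented with OADC, following an approach similar to NCCLS guidance. MIC determined in duplicate.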

[3] = Inhibition of Mycobacterium smegmatis DNA gyrase assessed as inhibition of relaxed circular pUC18 supercoiling activity by agarose gel electrophoresis; design: species or system Mycolicibacterium smegmatis
Outline: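 Gyrase purified from M. smegmatis, pre-incubated with compound in DMSO. Then 400 ng relaxed pUC18 added in 35 mM Tris-HCl pH 7.5, 5 mM MgCl2, 25 mM potassium glutamate, 2 mM spermidine, 2 mM ATP, BSA, yeast tRNA and 5% glycerol. Incubated 30 min at 37 °C; read-out by agarose gel electrophoresis. Ciprofloxacin and 5% DMSO reactions run as controls.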

[4] = Cytotoxicity against african green monkey Vero cells after 72 hrs by MTT assay; format: cell-based; conditions: chlorocebus sabaeus
Outline: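 Cells exposed to compound for 72 h; viability from cellular MTT conversion to formazan; CC50 derived.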

SMILES | MIC [1] | MIC [2] | IC50 [3] | CC50 at 72 h [4]
CC(C)(C)n1cc(C(=O)O)c(=O)c2cc([N+](=O)[O-])c(N3CCN(C(c4ccccc4)c4ccc(Cl)cc4)CC3)cc21 (stereo unspecified) | 10.9 µM (≈ 6.25 µg/mL) | 5.44 µM (≈ 3.13 µg/mL) | 30 mg/L (≈ 52.2 µM) | 
CC(C)(C)NC(=O)C1c2ccccc2CCN1c1cc2c(cc1[N+](=O)[O-])c(=O)c(C(=O)O)cn2-c1ccc(F)cc1 (stereo unspecified) | 22.4 µM (≈ 12.5 µg/mL) | 5.6 µM (≈ 3.13 µg/mL) |  | 
Cc1onc(-c2c(F)cccc2F)c1C(=O)N1CCN(c2cc3c(cc2[N+](=O)[O-])c(=O)c(C(=O)O)cn3C2CC2)CC1 | 10.8 µM (≈ 6.25 µg/mL) | 2.69 µM (≈ 1.56 µg/mL) |  | 
Cc1onc(-c2c(F)cccc2F)c1C(=O)N1CCN(c2cc3c(cc2[N+](=O)[O-])c(=O)c(C(=O)O)cn3C(C)(C)C)CC1 | 10.5 µM (≈ 6.25 µg/mL) | 2.62 µM (≈ 1.56 µg/mL) | 30 mg/L (≈ 50.4 µM) | 105 µM
O=C(O)c1cn(-c2ccc(F)cc2)c2cc(N3CCN(C(c4ccccc4)c4ccc(Cl)cc4)CC3)c([N+](=O)[O-])cc2c1=O (stereo unspecified) | 40.8 µM (≈ 25 µg/mL) | 10.2 µM (≈ 6.25 µg/mL) |  | 
Cc1onc(-c2c(F)cccc2F)c1C(=O)N1CCN(c2cc3c(cc2[N+](=O)[O-])c(=O)c(C(=O)O)cn3-c2ccc(F)cc2)CC1 | 19.7 µM (≈ 12.5 µg/mL) | 4.94 µM (≈ 3.13 µg/mL) |  | 
O=C(O)c1cn(-c2ccc(F)cc2)c2cc(N3CCN(C(=O)C4COc5ccccc5O4)CC3)c([N+](=O)[O-])cc2c1=O (stereo unspecified) | 10.9 µM (≈ 6.25 µg/mL) | 2.72 µM (≈ 1.56 µg/mL) | 30 mg/L (≈ 52.2 µM) | 54.4 µM
O=C(O)c1cn(-c2ccc(F)cc2)c2cc(N3CCC(N4CCCCC4)CC3)c([N+](=O)[O-])cc2c1=O | 25.3 µM (≈ 12.5 µg/mL) | 6.33 µM (≈ 3.13 µg/mL) |  | 
CN1CCN(c2cc3c(cc2[N+](=O)[O-])c(=O)c(C(=O)O)cn3-c2ccc(F)cc2)CC1c1ccccc1 (stereo unspecified) | 24.9 µM (≈ 12.5 µg/mL) | 6.23 µM (≈ 3.13 µg/mL) |  | 
O=C(O)c1cn(-c2ccc(F)cc2)c2cc(N3CCSCC3)c([N+](=O)[O-])cc2c1=O | 29.1 µM (≈ 12.5 µg/mL) | 14.6 µM (≈ 6.25 µg/mL) |  | 
CC(C)(C)n1cc(C(=O)O)c(=O)c2cc([N+](=O)[O-])c(N3CCSCC3)cc21 | 31.9 µM (≈ 12.5 µg/mL) | 7.99 µM (≈ 3.13 µg/mL) |  | 
O=C(O)c1cn2c(n1)CN(c1cc3c(cc1[N+](=O)[O-])c(=O)c(C(=O)O)cn3C1CC1)CC2 | 7.12 µM (≈ 3.13 µg/mL) | 1.78 µM (≈ 0.782 µg/mL) |  | 142 µM
CC(C)(C)n1cc(C(=O)O)c(=O)c2cc([N+](=O)[O-])c(N3CCn4cc(C(=O)O)nc4C3)cc21 | 54.9 µM (≈ 25 µg/mL) | 6.87 µM (≈ 3.13 µg/mL) |  | 
CC(C)(C)NC(=O)C1c2ccccc2CCN1c1cc2c(cc1[N+](=O)[O-])c(=O)c(C(=O)O)cn2C(C)(C)C (stereo unspecified) | 24 µM (≈ 12.5 µg/mL) | 12 µM (≈ 6.25 µg/mL) |  | 
CC1CN(c2cc3c(cc2[N+](=O)[O-])c(=O)c(C(=O)O)cn3C2CC2)CC(C)O1 (stereo unspecified) | 8.08 µM (≈ 3.13 µg/mL) | 2.01 µM (≈ 0.779 µg/mL) |  | 
O=C(O)c1cn(-c2ccc(F)cc2)c2cc(N3CCN(Cc4ccc5c(c4)OCO5)CC3)c([N+](=O)[O-])cc2c1=O | 22.9 µM (≈ 12.5 µg/mL) | 2.85 µM (≈ 1.56 µg/mL) |  | 
O=C(O)c1cn(C2CC2)c2cc(N3CCN(C(c4ccccc4)c4ccc(Cl)cc4)CC3)c([N+](=O)[O-])cc2c1=O (stereo unspecified) | 5.59 µM (≈ 3.12 µg/mL) | 5.59 µM (≈ 3.12 µg/mL) |  | 
O=C(O)c1cn(C2CC2)c2cc(N3CCN(C(=O)c4ccco4)CC3)c([N+](=O)[O-])cc2c1=O | 1.39 µM (≈ 0.629 µg/mL) | 0.69 µM (≈ 0.312 µg/mL) | 30 mg/L (≈ 66.3 µM) | 111 µM
O=C(O)c1cn(-c2ccc(F)cc2)c2cc(N3CCN(C(=O)c4ccco4)CC3)c([N+](=O)[O-])cc2c1=O | 24.7 µM (≈ 12.5 µg/mL) | 6.18 µM (≈ 3.13 µg/mL) |  | 
CC1CN(c2cc3c(cc2[N+](=O)[O-])c(=O)c(C(=O)O)cn3-c2ccc(F)cc2)CC(C)O1 (stereo unspecified) | 14.2 µM (≈ 6.25 µg/mL) | 3.53 µM (≈ 1.56 µg/mL) | 20 mg/L (≈ 45.3 µM) | 70.8 µM
CC(C)(C)n1cc(C(=O)O)c(=O)c2cc([N+](=O)[O-])c(N3CCC(N4CCCCC4)CC3)cc21 | 27.4 µM (≈ 12.5 µg/mL) | 6.86 µM (≈ 3.13 µg/mL) |  | 
CC1CN(c2cc3c(cc2[N+](=O)[O-])c(=O)c(C(=O)O)cn3C(C)(C)C)CC(C)O1 (stereo unspecified) | 31 µM (≈ 12.5 µg/mL) | 7.76 µM (≈ 3.13 µg/mL) |  | 

SMILES | MIC [1] | MIC [2] | IC50 [3] | CC50 at 72 h [4]
CC(C)(C)n1cc(C(=O)O)c(=O)c2cc([N+](=O)[O-])c(N3CCC(O)(c4ccc(Cl)cc4)CC3)cc21 | 25 µM (≈ 12.5 µg/mL) | 6.26 µM (≈ 3.13 µg/mL) |  | 
CCN(CC)C(=O)C1CCCN(c2cc3c(cc2[N+](=O)[O-])c(=O)c(C(=O)O)cn3-c2ccc(F)cc2)C1 (stereo unspecified) | 24.5 µM (≈ 12.5 µg/mL) | 6.13 µM (≈ 3.13 µg/mL) |  | 
COc1ccc(CC2C3=C(CCCC3)CCN2c2cc3c(cc2[N+](=O)[O-])c(=O)c(C(=O)O)cn3C2CC2)cc1 (stereo unspecified) | 24.3 µM (≈ 12.9 µg/mL) | 3.04 µM (≈ 1.61 µg/mL) |  | 
CC(C)(C)n1cc(C(=O)O)c(=O)c2cc([N+](=O)[O-])c(N3CCC(n4c(=O)[nH]c5cc(Cl)ccc54)CC3)cc21 | 23.1 µM (≈ 12.5 µg/mL) | 5.79 µM (≈ 3.13 µg/mL) |  | 
CC(C)(C)n1cc(C(=O)O)c(=O)c2cc([N+](=O)[O-])c(N3CCC4(CC3)OCCO4)cc21 | 29 µM (≈ 12.5 µg/mL) | 7.45 µM (≈ 3.21 µg/mL) |  | 
CC(C)(C)n1cc(C(=O)O)c(=O)c2cc([N+](=O)[O-])c(N3CCN(C(=O)c4ccco4)CC3)cc21 | 13.3 µM (≈ 6.25 µg/mL) | 6.68 µM (≈ 3.13 µg/mL) | 30 mg/L (≈ 64 µM) | 
CCN(CC)C(=O)C1CCCN(c2cc3c(cc2[N+](=O)[O-])c(=O)c(C(=O)O)cn3C(C)(C)C)C1 (stereo unspecified) | 26.4 µM (≈ 12.5 µg/mL) | 6.62 µM (≈ 3.13 µg/mL) |  | 
O=C(O)c1cn(C2CC2)c2cc(N3CCC4(CC3)OCCO4)c([N+](=O)[O-])cc2c1=O | 15.1 µM (≈ 6.25 µg/mL) | 3.76 µM (≈ 1.56 µg/mL) |  | 
O=C(O)c1cn(-c2ccc(F)cc2)c2cc(N3CCC4(CC3)OCCO4)c([N+](=O)[O-])cc2c1=O | 26.6 µM (≈ 12.5 µg/mL) | 6.67 µM (≈ 3.13 µg/mL) |  | 
O=C(O)c1cn(C2CC2)c2cc(N3CCN(C(=O)C4COc5ccccc5O4)CC3)c([N+](=O)[O-])cc2c1=O (stereo unspecified) | 12 µM (≈ 6.25 µg/mL) | 2.99 µM (≈ 1.56 µg/mL) |  | 
COc1ccc(CC2C3=C(CCCC3)CCN2c2cc3c(cc2[N+](=O)[O-])c(=O)c(C(=O)O)cn3-c2ccc(F)cc2)cc1 (stereo unspecified) | 21.4 µM (≈ 12.5 µg/mL) | 5.36 µM (≈ 3.13 µg/mL) |  | 
O=C(O)c1cn(-c2ccc(F)cc2)c2cc(N3CCC(n4c(=O)[nH]c5cc(Cl)ccc54)CC3)c([N+](=O)[O-])cc2c1=O | 43.3 µM (≈ 25 µg/mL) | 5.42 µM (≈ 3.13 µg/mL) |  | 
CC(C)(C)n1cc(C(=O)O)c(=O)c2cc([N+](=O)[O-])c(N3CCN(Cc4ccc5c(c4)OCO5)CC3)cc21 | 24.6 µM (≈ 12.5 µg/mL) | 3.07 µM (≈ 1.56 µg/mL) |  | 
O=C(O)c1cn2c(n1)CN(c1cc3c(cc1[N+](=O)[O-])c(=O)c(C(=O)O)cn3-c1ccc(F)cc1)CC2 | 50.7 µM (≈ 25 µg/mL) | 12.7 µM (≈ 6.25 µg/mL) |  | 
O=C(O)c1cn(C2CC2)c2cc(N3CCC(n4c(=O)[nH]c5cc(Cl)ccc54)CC3)c([N+](=O)[O-])cc2c1=O | 2.97 µM (≈ 1.56 µg/mL) | 1.49 µM (≈ 0.781 µg/mL) | 20 mg/L (≈ 38.2 µM) | 
CC(C)(C)NC(=O)C1c2ccccc2CCN1c1cc2c(cc1[N+](=O)[O-])c(=O)c(C(=O)O)cn2C1CC1 (stereo unspecified) | 3.09 µM (≈ 1.56 µg/mL) | 1.55 µM (≈ 0.782 µg/mL) | 30 mg/L (≈ 59.5 µM) | 
COc1ccc(CC2C3=C(CCCC3)CCN2c2cc3c(cc2[N+](=O)[O-])c(=O)c(C(=O)O)cn3C(C)(C)C)cc1 (stereo unspecified) | 22.9 µM (≈ 12.5 µg/mL) | 5.74 µM (≈ 3.13 µg/mL) |  | 
CN1CCN(c2cc3c(cc2[N+](=O)[O-])c(=O)c(C(=O)O)cn3C(C)(C)C)CC1c1ccccc1 (stereo unspecified) | 64.4 µM (≈ 29.9 µg/mL) | 16.1 µM (≈ 7.47 µg/mL) |  | 
O=C(O)c1cn(C2CC2)c2cc(N3CCSCC3)c([N+](=O)[O-])cc2c1=O | 33.3 µM (≈ 12.5 µg/mL) | 4.17 µM (≈ 1.57 µg/mL) |  | 
CCN(CC)C(=O)C1CCCN(c2cc3c(cc2[N+](=O)[O-])c(=O)c(C(=O)O)cn3C2CC2)C1 (stereo unspecified) | 6.86 µM (≈ 3.13 µg/mL) | 3.42 µM (≈ 1.56 µg/mL) |  | 
O=C(O)c1cn(-c2ccc(F)cc2)c2cc(N3CCC(O)(c4ccc(Cl)cc4)CC3)c([N+](=O)[O-])cc2c1=O | 23.2 µM (≈ 12.5 µg/mL) | 5.82 µM (≈ 3.13 µg/mL) |  | 
CC(C)(C)n1cc(C(=O)O)c(=O)c2cc([N+](=O)[O-])c(N3CCN(C(=O)C4COc5ccccc5O4)CC3)cc21 (stereo unspecified) | 23.3 µM (≈ 12.5 µg/mL) | 5.83 µM (≈ 3.13 µg/mL) |  | 
